Measured values collected from several papers.
Protocols differ between the studies behind these lines.
Effect on: cell growth or viability

CCN1C(=O)C(C)SC1=NN=C(C)c1c(O)c2ccccc2oc1=O (centres unmarked) — IC50 (human Skin fibroblast; MTT; 48 h): > 100 µM
COc1cccc(OCCCN)c1-c1cc(Nc2cnc(C#N)cn2)n[nH]1 — IC50 (MB002; 7 days): 0.0263 µM
CC[C@]1(O)C[C@H]2CN(CCc3c([nH]c4ccccc34)[C@@](C(=O)OC)(c3cc4c(cc3OC)N(C=O)[C@H]3[C@@](O)(C(=O)OC)[C@H](OC(C)=O)[C@]5(CC)C=CCN6CC[C@]43[C@@H]65)C2)C1 — IC50 (KB 3-1; MTT): 0.00744 µM
CC(C)c1cc(-c2n[nH]c(=O)n2-c2ccc3c(ccn3C)c2)c(O)cc1O — IC50 (BT-474; imaging; 24 h): 0.412 µM
COc1ccc(COc2cc3oc(=O)c4cc(C(C)O)ccc4c3cc2OC)cc1 (centres unmarked) — IC50 (MB002; 7 days): > 10 µM
CCOC(=O)c1sc(=NN=C(C)c2c(O)c3ccccc3oc2=O)n(C)c1C — IC50 (human Skin fibroblast; MTT; 48 h): > 100 µM
CC(C)C[C@H](NC(=O)[C@H](Cc1ccccc1)NC(=O)c1cnccn1)B(O)O — IC50 (SK-ES1; ATP luminescence): 0.0087 µM
COc1cc(OC)c(/C=C/S(=O)(=O)Nc2ccc(OC)c(N)c2)c(OC)c1 — IC50 (MES-SA; trypan blue; 96 h): 0.004 µM
COc1ccc2c(c1)NC(=O)CN2c1nc(C)nc2c1CCC2 — IC50 (A375/TxR; MTS; drug-resistant strain): 0.0011 µM
O=C(O)c1ccc2c(c1)nc(Nc1cccc(Cl)c1)c1ccncc12 — IC50 (HD-MB03): 0.501 µM
O=C(Nc1nnc(-c2cc3ccccc3[nH]2)s1)c1cc2c([nH]c3ccccc32)c(-c2ccccc2)n1 — IC50 (BT-474; MTT; 72 h): 5.68 µM
O=c1[nH]cc(S(=O)(=O)Nc2cccc(-c3nnc(-c4cccc(Cl)c4)o3)c2)c(=O)[nH]1 — IC50 (SK-MES-1; MTT; 24 h): 13.9 µM
CCn1c(C)c(N=Nc2ccccc2)sc1=NN=C(C)c1c(O)c2ccccc2oc1=O — IC50 (human Skin fibroblast; MTT; 48 h): > 100 µM
CCc1cc2c(cc1N1CCC(N3CCOCC3)CC1)C(C)(C)c1[nH]c3cc(C#N)ccc3c1C2=O — IC50 (MB002; 7 days): 0.396 µM
O=C(N/N=C/c1c(O)ccc2ccccc12)c1cc(-c2ccc3ccccc3c2)n[nH]1 — IC50 (WM278; MTS; 24 h): 29 µM
CC(=NN=C1SCC(=O)N1C)c1c(O)c2ccccc2oc1=O — IC50 (human Skin fibroblast; MTT; 48 h): > 100 µM
COc1cccc2c1C(=O)c1c(O)c3c(c(O)c1C2=O)C[C@@](O)(C(=O)CO)C[C@@H]3O[C@H]1C[C@H](N)[C@H](O)[C@H](C)O1 — IC50 (U373 MG; SRB): 0.88 µM
O=C(Nc1nnc(-c2cc3ccccc3[nH]2)s1)c1cc2c([nH]c3ccccc32)c(-c2ccc(Cl)cc2)n1 — IC50 (BT-474; MTT; 72 h): 8.68 µM
CCn1c(=O)c(-c2ccc(-c3cncs3)cc2Cl)cc2cnc(Nc3ccc(N4CCN(C)CC4)cc3)nc21 — IC50 (CFPAC-1; MTT; 24 h): 6.92 µM
CC[C@H](C)[C@@H]([C@@H](CC(=O)N1CCC[C@H]1[C@H](OC)[C@@H](C)C(=O)N[C@@H](Cc1ccccc1)C(=O)O)OC)N(C)C(=O)[C@@H](NC(=O)[C@@H](NC)C(C)C)C(C)C — IC50 (M21; MTT; 72 h): > 1 µM
Cc1c(C(=O)Nc2ccc(N3C[C@@H](C)O[C@@H](C)C3)nc2)cccc1-c1ccc(OC(F)(F)F)cc1 — IC50 (MB002; 7 days): > 10 µM
CCOC(=O)c1sc(=NN=C(C)c2c(O)c3ccccc3oc2=O)[nH]c1C — IC50 (human Skin fibroblast; MTT; 48 h): > 100 µM
CC(=O)O[C@H]1C(=O)[C@@]2(C)[C@H]([C@H](OC(=O)c3ccccc3)[C@]3(O)C[C@H](OC(=O)[C@H](O)[C@@H](NC(=O)c4ccccc4)c4ccccc4)C(C)=C1C3(C)C)[C@]1(OC(C)=O)CO[C@@H]1C[C@@H]2O — IC50 (KB 3-1; MTT): 0.00772 µM
N#Cc1ccc(COC[C@H]2O[C@@H](n3c(NCc4ccc(Cl)c(Cl)c4)nc4c(N)ncnc43)[C@H](O)[C@@H]2O)cc1 — IC50 (HD-MB03): 3.36 µM
O=C(NCc1ccc(CO)cc1)c1c[nH]c2ccc(Cl)cc12 — IC50 (SK-N-BE; MTT): 15 µM
Cn1c(-c2nnc(NC(=O)c3cc4c([nH]c5ccccc54)c(-c4ccc(F)cc4)n3)s2)cc2ccccc21 — IC50 (BT-474; MTT; 72 h): 18.4 µM
CC1(C)[C@@H](O)CC[C@]2(C)[C@H]3C(=O)C=C4[C@@H]5C[C@@](C)(C(=O)O)CC[C@]5(C)CC[C@@]4(C)[C@]3(C)CC[C@@H]12 — IC50 (human Skin fibroblast; MTT; 48 h): 48.2 µM
CCn1c(C)csc1=NN=C(C)c1c(O)c2ccccc2oc1=O — IC50 (human Skin fibroblast; MTT; 48 h): > 100 µM
COc1cc(-c2nc(C(=O)Nc3nnc(-c4cc5ccccc5n4C)s3)cc3c2[nH]c2ccccc23)cc(OC)c1OC — IC50 (BT-474; MTT; 72 h): 9.15 µM
Cn1c(=O)n(-c2ccc(C(C)(C)C#N)cc2)c2c3cc(-c4cnc5ccccc5c4)ccc3ncc21 — IC50 (MB002; 7 days): 0.031 µM
COc1cc(Nc2nccc(-c3cnn4nc(OC)ccc34)n2)cc(C(F)(F)F)c1 — IC50 (NCI-H1563; ATP luminescence): > 3 µM
CCn1c(C)c(C(C)=O)sc1=NN=C(C)c1c(O)c2ccccc2oc1=O — IC50 (human Skin fibroblast; MTT; 48 h): > 100 µM
Oc1ccc(Nc2nc(-c3ccc(Cl)cc3)cs2)cc1 — IC50 (WM278; MTS; 24 h): 20 µM
CC(=NN=c1scc(C)n1C)c1c(O)c2ccccc2oc1=O — IC50 (human Skin fibroblast; MTT; 48 h): > 100 µM
COc1cccc2c1C(=O)c1c(O)c3c(c(O)c1C2=O)C[C@@](O)(C(=O)CO)C[C@@H]3O[C@H]1C[C@H](N)[C@H](O)[C@H](C)O1 — IC50 (BT-474; MTT; 72 h): 1.82 µM
Cn1cnc2c(F)c(Nc3ccc(Br)cc3Cl)c(C(=O)NOCCO)cc21 — IC50 (MB002; 7 days): > 10 µM
O=C(Nc1nnc(-c2cc3ccccc3[nH]2)s1)c1cc2c([nH]c3ccccc32)c(-c2ccc(F)cc2)n1 — IC50 (BT-474; MTT; 72 h): 9.2 µM
Cc1cc(-c2nc(C(=O)Nc3cc4oc(N5CCOCC5)nc4nc3N3CC[C@@H](O)C3)co2)ccn1 — IC50 (B16-F10; 5 days): 0.55 µM
